Source: article PMC6425477 (ACS chemical biology, 2018)

What was measured:
D456 GBM PDX cells [1] = assay: 2-deoxyglucose; assay type: cell-based, human
D456 GBM PDX cells [2] = assay: Glucose uptake; assay type: cell-based, human
How it was run: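 D456 GBM PDX cells were given test compound over a range of concentrations. Glucose uptake was read by 2-NBDG, per the manufacturer's protocol. IC50 for glucose uptake came from a curve-fit model.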

GBM PDX cells = assay: Extracellular flux analysis glycolytic stress test; assay type: cell-based, human; conditions: 50 μM; for increase in ECAR following the addition of oligomycin: 4 hours
How it was run: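 Glycolysis stress test on a Seahorse XF96 flux analyzer in GBM PDX cells. Cells were glucose-starved with test compound at 50 μM for 4 h, then given glucose, oligomycin and 2-DG in turn. Glycolysis = ECAR after glucose minus basal. Capacity and reserve are derived from ECAR before and after 2-DG and oligomycin. Two experiments, n=6; mean ± sem; Student's t-test versus control.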

[3] = system: GBM PDX cell lines, D456, GBM157, and 1016; assay: 2-NBDG glucose uptake in three GBM PDX cell lines; assay type: cell-based, human; conditions: 50 μM; all cells tested (D456, GBM157, 1016)
How it was run: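 2-NBDG uptake in D456, GBM157 and 1016 GBM PDX cells, run per the manufacturer's protocol. Test compound (DMSO stock) at 50 μM. Data averaged from 2 experiments with n=3 per group. Compared by one-way ANOVA with Tukey's multiple comparisons.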

D456 GBM PDX cells [4] = assay: Cell growth; assay type: cell-based, human
How it was run: (§1)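 D456 pediatric primary GBM PDX cells and normal human astrocytes were treated in the same manner with test compound (DMSO stock) at 5, 20 and 50 μM for 7 days. Growth was read by cell titer. IC50 came from non-linear regression. D456 and NHA were compared by one-way ANOVA with Dunnett's multiple comparisons.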

[5] = system: normal human astrocytes (NHAs); assay: Cell growth / toxicity in normal human astrocytes; assay type: cell-based; conditions: for growth inhibition of GBM PDX cells compared to NHAs: D456 GBM PDX vs NHAs, 5, 20, 50 μM, 7 days
How it was run: as §1

GLUT1 = conditions: pharmacological inhibition of GLUT1; cited from earlier work
[6] = dose-response, Supporting Information Figure 3c

IC50 (D456 GBM PDX cells [2]; read-out: IC50 for glucose uptake, Supporting Information Figure 3c) | Structure (SMILES) | decrease in glucose uptake (2-DG) (D456 GBM PDX cells [1]) | glucose uptake compared to control (2-DG) (D456 GBM PDX cells [1]) | plateau of glucose uptake inhibition (D456 GBM PDX cells [2]; [6]) | threshold concentration at which glucose uptake inhibition plateaus (D456 GBM PDX cells [2]; [6]) | glycolytic capacity (ECAR before 2-DG minus ECAR after 2-DG) (GBM PDX cells) | glycolytic reserve capacity (ECAR after Oligo minus ECAR before Oligo) (GBM PDX cells) | increase in ECAR following the addition of oligomycin (GBM PDX cells) | ECAR ascribed to glycolysis after injection of glucose (GBM PDX cells; 4 hours glucose starvation before glucose) | inhibition of glucose uptake (2-NBDG) [3] | inhibition of D456 GBM PDX cell growth (in words) (D456 GBM PDX cells [4]; 5 μM) | toxicity to NHAs [5] | growth inhibition of GBM PDX cells compared to NHAs [5] | IC50 (D456 GBM PDX cells [4]; read-out: IC50 for growth inhibition, D456 GBM PDX cells, 7 days) | tumor formation capabilities of TICs (GLUT1) | inhibition of glucose uptake (in words) (D456 GBM PDX cells [2]; D456 GBM PDX cells, Supporting Information Figures 4 and 5) | GBM PDX cell growth (in words) (D456 GBM PDX cells [4]; GBM PDX cells, line not given, Supplementary Figure 5b)
– | O=C1CC(c2ccc(-c3ccn[nH]3)s2)c2cc(N3CCNC3=O)ccc2N1 (stereo not shown) [SRI-37683] | approximately 40% | 60% | ~50% | approximately 3 μM | decrease | decrease | inhibited an increase in ECAR | significantly inhibited | 40–50% | almost completely inhibited | minimal toxicity | significantly stronger growth inhibition | – | – | – | –
33 µM | O=C1CC(c2cccc3[nH]ccc23)c2ccc(NC(=O)c3cccnc3)cc2N1 (stereo not shown) [SRI-37684] | ~50% | 50% | – | – | decrease | decrease | inhibited an increase in ECAR | – | 40–50% | – | minimal toxicity | significantly stronger growth inhibition | 8.6 µM | – | – | –
– | O=C(Oc1cccc(F)c1OC(=O)c1cccc(O)c1)c1cccc(O)c1 [WZB117, 2-Fluoro-6-(m-hydroxybenzoyloxy) Phenyl m-Hydroxybenzoate] | – | – | – | – | – | – | – | – | – | – | – | – | – | decrease the tumor formation capabilities of TICs | – | –
– | O=c1c(-c2ccc(O)cc2)coc2cc(O)cc(O)c12 [genistein, reference compound] | – | – | – | – | – | – | – | – | – | – | – | – | – | – | inhibited glucose uptake | did reduce GBM PDX cell growth
